The record followed here is ChEMBL document CHEMBL5365533, “DNA major versus minor groove occupancy of monomeric and dimeric crystal violet derivatives. Toward structural correlations” (Bioorg Med Chem, 2023).

Active and inactive are the calls of the source. No cut-off for these calls is given here. A value given as a limit tells only on which side of the number the result lay.

In experiment [1] the test system is Calf thymus DNA. Put plainly: Ratio of Kapp for displacement of ethidium bromide from calf thymus DNA/EtBr complex to Kapp for displacement of ethidium bromide from calf thymus DNA/EtBr in presence of netropsin. In kind it is nucleic-acid assay. Particulars: Bos taurus. Summed up: (§1)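 Fluorescence titration of CT DNA (1.0 μM/bp) plus ethidium (0.5 μM), with or without netropsin or methyl green (0.5 μM each), against increasing ligand in 10 mM Tris-HCl pH 7.0. Excitation 520 nm, emission 590 nm, read after 3 min equilibration. C50 is the concentration giving 50% fluorescence loss; Kapp = 9.5×10^6 M⁻¹ × C_ethidium/C50.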

Experiment [2] in a line: Binding affinity to DDD hairpin DNA (unknown origin) in Tris-HCl buffer at pH 5.0 assessed as negative induced CD bands formation at 310nm at 1 mM incubated for 5 mins by CD spectra analysis. Summed up:
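Ligand (1 mM stock) added in small aliquots to DDD hairpin (8.8 μM) in 10 mM Tris-HCl pH 5.0; mixed by inversion and incubated 5 min at 20 °C. CD recorded 215–350 nm in 0.5 nm steps as the average of three scans.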

In experiment [3] the test system is Calf thymus DNA. Put plainly: Binding affinity to calf thymus DNA assessed as bathochromic shift by UV spectroscopic analysis. The format is nucleic-acid assay. Particulars: Bos taurus. A digest of the protocol: (§2)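 UV titration in 10 mM Tris-HCl pH 7.0 with ligand fixed at 5.0 μM and CT DNA:ligand ratios of 0:1, 1:1, 2:1, 5:1, 10:1 and 30:1.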
Experiment [4] has as its system Calf thymus DNA. Put plainly: Binding affinity to calf thymus DNA in Tris-HCl buffer at pH 7.0 assessed as change in entropy at 100 uM by isothermal titration […] analysis. The format is nucleic-acid assay. Particulars: Bos taurus. A digest of the protocol:
(§3)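 ITC of CT DNA (100 μM/bp in cell) titrated with ligand (100 μM in syringe), 10 mM Tris-HCl pH 7.0; 25 injections of 10 μL at 30 °C, or for one ligand 50 injections of 5 μL at 27 °C. Buffer-into-DNA heats subtracted; single-site model gives K, N, ΔH and ΔS.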
On the technique in general: ITC needs no label: the signal is the heat of the interaction.

Experiment [5] concerns Calf thymus DNA. Put plainly: Binding affinity to calf thymus DNA in Tris-HCl buffer at pH 7.0 assessed as change in enthalpy at 100 uM by isothermal titration […] analysis. In kind it is nucleic-acid assay. Particulars: Bos taurus. Summed up:
as §3

Experiment [6] can be described thus: Binding affinity to DDD hairpin DNA (unknown origin) assessed as binding constant at 100 uM by ITC analysis. A digest of the protocol:
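Isothermal titration calorimetry of DDD hairpin (10 μM in cell) titrated with ligand (100 μM in syringe), 10 mM Tris-HCl pH 7.0, 30 °C; 25 injections of 10 μL. Heats of dilution subtracted; single-site binding model fitted; K averaged from triplicate experiments.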

Experiment [7] has as its system Calf thymus DNA. Put plainly: Binding affinity to calf thymus DNA in Tris-HCl buffer at pH 7.0 assessed as minimal change in viscosity at 2 to 26 uM incubated for 30 mins by Ostwald viscometer analysis. In kind it is nucleic-acid assay. Particulars: Bos taurus, dose 2-26 µM. A digest of the protocol:
(§4)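 Ostwald viscometer at 23.0 ± 1 °C. CT DNA held at 300 μM/bp in 10 mM Tris-HCl pH 7.0 with ligand or ethidium at 0–26 μM, incubated 30 min before timing flow. (η/η0)^1/3 plotted against [ligand]/[DNA]; three replicates, SD shown.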

The test system of experiment [8] is Calf thymus DNA. Put plainly: Binding affinity to calf thymus DNA assessed as hypochromic shift by UV spectroscopic analysis. The format is nucleic-acid assay. Particulars: Bos taurus. Summed up: as §2
Experiment [9] concerns DNA. Put plainly: Displacement of Ethidium bromide from (AT)5 (5'-GGGATATA-TATATCCC-3') DNA (unknown origin)/EtBr complex assessed as decrease in initial absorbance of DNA by crystal violet staining based analysis. In kind it is nucleic-acid assay.
Experiment [10] deals with Calf thymus DNA. Put plainly: Ratio of Kapp for displacement of ethidium bromide from calf thymus DNA/EtBr complex to Kapp for displacement of ethidium bromide from calf thymus DNA/EtBr in presence of methyl green. The format is nucleic-acid assay. Particulars: Bos taurus. A digest of the protocol: as §1
Experiment [11] in a line: Displacement of Ethidium bromide from NFAT1 (5-GAAAAA-3') hairpin DNA (unknown origin)/EtBr complex assessed as binding constant by crystal violet staining based analysis.
Experiment [12] in a line: Binding affinity to DDD (5-CGAATT-3') hairpin DNA (unknown origin) assessed as binding constant by isothermal titration calorimetry.
Experiment [13] relates to Calf thymus DNA. Put plainly: Binding affinity to calf thymus DNA assessed as change in melting temperature by UV thermal denaturation assay. The format is nucleic-acid assay. Particulars: Bos taurus. Summed up: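 CT DNA in 10 mM Tris-HCl pH 7.0 at a DNA:ligand ratio of 30:1, in 1 cm quartz cuvettes. Absorbance read every 2 °C from 25 to 95 °C, heating at 1 °C/min. Tm taken from first-derivative plots.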

Experiment [14] concerns Calf thymus DNA. Put plainly: Binding affinity to calf thymus DNA in Tris-HCl buffer at pH 7.0 assessed as rigidification of DNA from intercalation of drug incubated for 30 mins by Ostwald viscometer analysis. In kind it is nucleic-acid assay. Particulars: Bos taurus. A digest of the protocol:
as §4

Experiment [15] is described as follows: Displacement of Ethidium bromide from G5C5 (5'-AAAGGGGG-CCCCCTTT-3') DNA (unknown origin)/EtBr complex assessed as decrease in initial absorbance of DNA by crystal violet staining based analysis.
Experiment [16] relates to Calf thymus DNA. Put plainly: Binding affinity to calf thymus DNA in Tris-HCl buffer at pH 7.0 assessed as lengthening of DNA from intercalation of drug incubated for 30 mins by Ostwald viscometer analysis. The format is nucleic-acid assay. Particulars: Bos taurus. Summed up:
as §4

Experiment [17] relates to DNA. Put plainly: Displacement of Ethidium bromide from A5T5 (5'-GGGAAAAATTTTTCCCCC-3') DNA (unknown origin)/EtBr complex assessed as decrease in initial absorbance of DNA by crystal violet staining based analysis. In kind it is nucleic-acid assay.
Experiment [18] can be described thus: Displacement of Ethidium bromide from cMyc (5'-CACGTG-3') hairpin DNA (unknown origin)/EtBr complex assessed as binding constant by crystal violet staining based analysis.
Experiment [19] has as its system AT rich DNA. Put plainly: Displacement of Ethidium bromide from AT3 (5'-ATATAT-3') hairpin DNA (unknown origin)/EtBr complex assessed as binding constant by crystal violet staining based analysis. In kind it is nucleic-acid assay.
Experiment [20] deals with Calf thymus DNA. Put plainly: Binding affinity to calf thymus DNA in Tris-HCl buffer at pH 7.0 assessed as differential groove occupancy at 100 uM by ITC analysis. The format is nucleic-acid assay. Particulars: Bos taurus. Summed up: as §3
The nature of experiment [21]: Displacement of Ethidium bromide from STAT6 (5'-TCCTAG-3') hairpin DNA (unknown origin)/EtBr complex assessed as binding constant by crystal violet staining based analysis.
The nature of experiment [22]: Displacement of Ethidium bromide from STAT6 (5'-TCCTAG-3') hairpin DNA (unknown origin)/EtBr complex assessed as decrease in initial absorbance of DNA by crystal violet staining based analysis.
The subject of experiment [23] is Calf thymus DNA. Put plainly: Binding affinity to calf thymus DNA in Tris-HCl buffer at pH 7.0 assessed as decrease in viscosity incubated for 30 mins by Ostwald viscometer analysis. The format is nucleic-acid assay. Particulars: Bos taurus. Summed up: as §4
The nature of experiment [24]: Displacement of Ethidium bromide from cMyc (5'-CACGTG-3') hairpin DNA (unknown origin)/EtBr complex assessed as decrease in initial absorbance of DNA by crystal violet staining based analysis.
Experiment [25] can be described thus: Displacement of Ethidium bromide from NFAT1 (5-GAAAAA-3') hairpin DNA (unknown origin)/EtBr complex assessed as decrease in initial absorbance of DNA by crystal violet staining based analysis.
The subject of experiment [26] is AT rich DNA. Put plainly: Displacement of Ethidium bromide from AT3 (5'-ATATAT-3') hairpin DNA (unknown origin)/EtBr complex assessed as decrease in initial absorbance of DNA by crystal violet staining based analysis. In kind it is nucleic-acid assay.
Experiment [27] relates to Calf thymus DNA. Put plainly: Binding affinity to calf thymus DNA in Tris-HCl buffer at pH 5.0 assessed as dye aggregation in the DNA groove at 310nm at 1 mM incubated for 5 mins by UV spectra analysis. In kind it is nucleic-acid assay. Particulars: Bos taurus. A digest of the protocol:
(§5)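 CT DNA (80 μM/bp) in 10 mM Tris-HCl pH 5.0 received small aliquots of ligand from a 1 mM stock; incubated 5 min at 20 °C. CD (average of three scans) and UV spectra recorded 215–350 nm in 0.5 nm increments under identical conditions.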

A short description of experiment [28]: Displacement of Ethidium bromide from G6 (5'-GGGGGG-3') hairpin DNA (unknown origin)/EtBr complex assessed as decrease in initial absorbance of DNA by crystal violet staining based analysis.
A short description of experiment [29]: Displacement of Ethidium bromide from DDD (5-CGAATT-3') hairpin DNA (unknown origin)/EtBr complex assessed as decrease in initial absorbance of DNA by crystal violet staining based analysis.
For experiment [30], the system named is Calf thymus DNA. Put plainly: Binding affinity to calf thymus DNA in Tris-HCl buffer at pH 5.0 assessed as dye aggregation in the DNA groove at 337nm at 1 mM incubated for 5 mins by UV spectra analysis. In kind it is nucleic-acid assay. Particulars: Bos taurus. Summed up:
as §5

A word on the ΔTm: it is the change in melting temperature against a reference sample. With `Cc1cc(N(C)C)cc(C)c1C(=C1C=CC(=[N+](C)C)C=C1)c1ccc(N(C)C)cc1`, the Ratio in experiment [1] was 1.3; in [10] it was greater than 8. The result in experiment [2], in [3], in [8], in [14], in [16] and in experiment [20] was Active. Also, the deltaS in experiment [4] amounted to 0.122 kcal/mol. For the same molecule, in [5], the deltaH came to 29.7 kcal/mol. Further, the K in experiment [6] is 14.6 10^5/M; in [11], 0.19 10^5/M; in experiment [12], 14.6 10^5/M; in [18], 1.26e+06 M⁻¹; in [19], 0.21 10^5/M; in [21], 1.06 10^5/M. In addition, in [7], the Activity entry was “Dose-Dependent Effect”. Besides, the C50 was 1.57 µM in experiment [9], 2.05 µM in experiment [15] and 1.86 µM in [17]. In addition, the ΔTm in experiment [13] was found to be 2.8 °C.

Regarding `CN(C)c1ccc(C(=C2C=CC(=[N+](C)C)C=C2)c2ccc(OCc3ccccc3COc3ccc(C(=C4C=CC(=[N+](C)C)C=C4)c4ccc(N(C)C)cc4)cc3)cc2)cc1`, the C50 came to 1.09 µM in experiment [22]; 1.56 µM in [24]; 2.64 µM in experiment [25]; 2.08 µM in experiment [26]; 1 µM in experiment [28]; 1.57 µM in [29]. Moreover, the Activity result in [23] was “Dose-Dependent Effect”. Moreover, the result in experiment [3], in experiment [8], in [27], in [30] and in [20] was Active. Besides, the deltaS in [4] was -0.12 kcal/mol. The deltaH in [5] is -44.7 kcal/mol. Also, the K in [6] is 20.5 10^5/M; in experiment [11], 29.1 10^5/M; in experiment [12], 20.5 10^5/M; in [18] it was 5.06e+06 M⁻¹; in [19], 1.3 10^5/M; in [21], 1.32 10^5/M. Further, the shift in melting temperature (ΔTm) in experiment [13] came to 0.9 °C.
